Calb biofilm kill: clotrimazole potentiators killing C. albicans biofilm, primary screen, 4-compound mixtures; C. albicans biofilm persisters + clotrimazole, fluorescence viability; primary screen in compound mixtures of four per well; inhibition, % at 7.6 µM; hit rate 0.02% among 120,000; AID 1242, 2008;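 active = inhibition above 30.3% in the primary screen of four-compound pools, then above 30% when the compound was retested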;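 note: compounds exposed to preformed 24 h biofilms for 48 h; 0% = untreated biofilm control and 100% = clotrimazole plus chlorhexidine kill blank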
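Probe or stimulus – Clotrimazole 50 µg/mL co-treatment · System – C. albicans biofilms · Schedule – 24 h biofilm formation, then 48 h compound exposure, 37 °C · Evaluation – percent inhibition of biofilm viability · Technique – 2-h Alamar Blue fluorescence, 535/590 nm excitation/emission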
FXIa inh 1536: human FXIa protease inhibitors, primary screen, biochemical, 1536-well; Coagulation factor XI (Homo sapiens), P03951; hit rate 0.14% among 220,000; AID 798, 2007; inhibition, % at 5 µM; purified FXIa, Boc-Glu-Ala-Arg-AMC fluorogenic substrate;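 active = inhibition of at least 40%; inactive = inhibition below 40%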;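 note: fluorescence of freed AMC excited at 355 nm; 0% = enzyme without compound and 100% = no enzyme blank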
Hep lipid drop: inhibitors of hepatocyte lipid droplet formation, primary screen, imaging, high-throughput imaging, BODIPY stain; AML12 mouse hepatocytes, oleate lipid droplets; inhibition, % at 6.5 µM; hit rate 0.4% among 240,000;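 active = lipid droplet intensity inhibited by at least 50%, with more than 500 cells counted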
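Technique: fluorescence imaging, 20x objective, two fields per well / Assay system: AML12 hepatocytes (mouse) / Measure: % inhibition of lipid droplet signal / Doses: 6.5 µM single-point dosing / Incubation: overnight exposure / Reagent: 100 µM oleic acid challenge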
Thrombin inh: human alpha-thrombin inhibitors, primary screen, counter-screen for coagulation protease inhibitor project, biochemical, 1536-well, fluorogenic AMC substrate. AID 1046, 2008. hit rate 0.26% among 220,000. Boc-VPR-AMC fluorogenic substrate cleavage. inhibition, % at 5 µM;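 active = inhibition at or above 40%; inactive = inhibition below 40%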;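 note: 0% = enzyme with no compound and 100% = wells without enzyme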
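System: Human alpha-thrombin protein | Medium: pH 7.5 Tris (50 mM) with NaCl 150 mM, Tween 20 0.05% | Times: Enzyme reaction carried out at room temperature | Detection: AMC fluorescence, 355/460 nm | Evaluation: Percent inhibition scaled between no-compound controls and no-enzyme blanks | Benchmarks: Enzyme without compound as high, wells lacking enzyme as low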
FXIIa inh: human FXIIa protease inhibitors, primary screen, biochemical, 1536-well; Coagulation factor XII (Homo sapiens), P00748; purified FXIIa, Boc-QGR-AMC fluorogenic substrate, 2 h; inhibition, % at 5 µM; hit rate 0.3% among 220,000; AID 800, 2007; in the data active = inhibition above about 40%;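 note: 0% = enzyme with no compound and 100% = blank without enzyme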
Target sequence (P00748 20-372 limits assumed): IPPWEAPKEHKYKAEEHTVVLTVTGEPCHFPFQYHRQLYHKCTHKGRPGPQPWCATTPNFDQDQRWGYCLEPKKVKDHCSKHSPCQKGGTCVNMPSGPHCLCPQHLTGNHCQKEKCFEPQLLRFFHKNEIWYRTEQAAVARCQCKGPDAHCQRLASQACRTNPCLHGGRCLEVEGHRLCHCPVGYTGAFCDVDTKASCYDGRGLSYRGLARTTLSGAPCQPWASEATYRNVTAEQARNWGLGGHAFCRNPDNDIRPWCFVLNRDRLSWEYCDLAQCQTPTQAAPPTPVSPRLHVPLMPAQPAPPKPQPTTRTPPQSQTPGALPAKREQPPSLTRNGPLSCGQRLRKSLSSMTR
Target sequence (P00748 373-615 limits assumed): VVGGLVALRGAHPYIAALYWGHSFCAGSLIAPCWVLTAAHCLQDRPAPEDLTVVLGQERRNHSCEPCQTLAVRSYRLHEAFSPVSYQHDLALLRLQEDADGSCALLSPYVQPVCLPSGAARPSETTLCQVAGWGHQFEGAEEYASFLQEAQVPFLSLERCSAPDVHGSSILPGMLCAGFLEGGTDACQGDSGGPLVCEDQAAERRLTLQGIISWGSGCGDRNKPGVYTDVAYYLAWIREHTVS
hK5 inh: human KLK5 protease inhibitors, primary screen, biochemical, 1536-well; inhibition, % at 5 µM; recombinant hK5, fluorogenic AMC substrate cleavage; hit rate 0.59% among 210,000; Kallikrein-5 (Homo sapiens), Q9Y337;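 active = inhibition of 40% or more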;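 note: 0% = enzyme controls without compound and 100% = no-enzyme blanks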
* hit, by the source's call; / = no result shown. Only some compounds are listed: those with a hit (about 1.1% of all), similar ones and a draw of the others.

SMILES	Calb biofilm kill	FXIa inh 1536	Hep lipid drop	Thrombin inh	FXIIa inh	hK5 inh
Nc1nc(SCC(=O)Nc2ccc(OCc3ccccc3)cc2)n[nH]1	9	23	-11	-2	39	44*
Cc1ccccc1CN1CCNC(=O)C1CC(=O)NCCN1CCCCC1=O (stereo not drawn)	/	/	-15	/	/	/
CN1CCN(C(CNS(=O)(=O)c2ccc(Cl)cc2)c2cccnc2)CC1 (stereo not drawn)	/	2	-14	16	12	42*
OCC[C@@H]1C[C@H](O)[C@@H](O)[C@]2(CCCc3ccccc3O2)O1	/	/	-4	/	/	/
COCCCNC(=O)CSc1nc2ccccc2c(=O)n1CCCN1CCCCC1	/	/	8	/	/	/
Cc1cc(C)c(C#N)c(SCC(=O)NC(C)(C)C)n1	/	2	/	-5	11	-29
CC1(C)Oc2ccc3ccc(=O)oc3c2/C(=C/NNC(N)=S)C1=O	/	/	-16	/	/	/
CC(SC1=NCCS1)C(=O)Nc1nnc(-c2ccc(Cl)cc2)s1 (stereo not drawn)	/	-6	5	-1	-2	-4
O=C(CSc1nc2ccccc2n1Cc1ccccc1Cl)N/N=C/c1ccccc1C(=O)O	13	28	18	23	30	47*
CCCCCSc1nnc(-c2cc(Br)ccc2N)c(=O)[nH]1	/	16	/	15	27	42*
CC(C)(CC(=O)O)CC(=O)Nc1ccc(Oc2ccc(C(C)(C)C)cc2)nc1	23	2	-5	-5	8	0
Cc1nnc(NC(=O)c2c(F)c(F)c(F)c(F)c2F)s1	/	11	-3	17	50*	33
CCOC(=O)c1c(SCC(=O)Nc2nc(C)cs2)nc(=O)[nH]c1C	/	/	-7	/	/	/
CSc1nc(-c2ccccc2)nc(N)c1C(C)=O	/	8	6	16	7	45*
Cc1c(C#N)c(O)n(CCO)c(=O)c1N=Nc1ccc(S(N)(=O)=O)cc1	10	27	16	47*	25	11
CCC(=O)n1nc(-c2ccc(Cl)cc2)nc1SC	-6	22	-31	57*	34	-7
COc1cccc(-n2c(SCC(=O)Nc3ccc4c(c3)CCC4)nc3ccccc3c2=O)c1	12	-1	28	54*	12	45*
CCOC(=O)c1c(NC(=O)CSc2ncccn2)sc2c1CCN(Cc1ccccc1)C2	5	6	-8	39	5	43*
O=C(Nc1cccc(C(F)(F)F)c1)N1CCN(C(=O)Nc2cccc(C(F)(F)F)c2)CC1	/	15	-1	21	27	55*
O=C(NCc1ccccc1)NC(=O)c1ccncc1	/	3	7	3	19	40*
CC(C)=CCC/C(C)=C/CC/C(C)=N/O	/	15	/	24	40*	30
Cc1cc(=O)oc2cc(OCC(=O)NCc3ccco3)ccc12	8	3	19	19	14	42*
CCOC(=O)CSc1n[nH]c(NC(=O)c2cccc(C(F)(F)F)c2)n1	/	-8	/	78*	15	39
CCOc1ccc(-c2cc(N)n(S(=O)(=O)c3ccc(OC)c(OC)c3)n2)cc1	/	6	/	1	5	2
Cc1cc(Br)c2[nH]c3c(c2c1)CCCC3=O	/	31	-4	3	54*	0
SMILES	Calb biofilm kill	FXIa inh 1536	Hep lipid drop	Thrombin inh	FXIIa inh	hK5 inh
Cc1ccc(N=CC=C2OC(C)(C)C(C)(C)O2)c(C)c1	16	7	4	2	8	-4
CC1CCCN(S(=O)(=O)c2coc(C(N)=O)c2)C1 (stereo not drawn)	/	2	5	-8	11	-2
COc1cccc(N2C(=O)CC(NNc3nc4ccccc4s3)C2=O)c1 (stereo not drawn)	0	18	6	19	14	40*
O=C(Nc1cccc(Cl)c1)NC1CCN(C2CCCCC2)C1 (stereo not drawn)	/	/	-7	/	/	/
CCNc1nc(NCC)nc(OCCNS(=O)(=O)c2cc(C)ccc2C)n1	/	20	7	34	0	53*
CCC(C(=O)NCc1ccc(C)o1)n1nc(C)c2c(C)n(-c3ccccc3)nc2c1=O (stereo not drawn)	/	/	24	/	/	/
O=C(OCC(=O)C12CC3CC(CC(C3)C1)C2)c1cnccn1	/	/	17	/	/	/
COc1ccc(C2(c3ccc(OC)cc3)NC(=O)N(CC(=O)Nc3ccc(C(=O)N(C)C)cc3)C2=O)cc1	/	/	2	/	/	/
CC1CCCCN1S(=O)(=O)c1coc(C(N)=O)c1 (stereo not drawn)	/	3	/	18	33	42*
CCS(=O)(=O)c1nc(S(=O)(=O)c2ccc(C)cc2)c(NCCCn2ccnc2)s1	/	/	-6	/	/	/
O=C(Oc1ccc(Cl)c2cccnc12)c1ccco1	/	-5	-1	-3	52*	-4
CC(=O)Nc1ccc(S(=O)(=O)NCCNc2ccccc2[N+](=O)[O-])cc1	4	5	-10	0	99*	1
CN(C)c1ccc(-c2nnn(CC(=O)Nc3ccccc3N3CCOCC3)n2)cc1	/	5	/	8	8	66*
COc1ccc(C(=O)/C=C/NCc2ccc(F)cc2)cc1OC	10	17	-2	5	31	62*
C=C(C)C(=O)Nc1cccc(C2=NOC3(C2)C[C@H](C(N)=O)N(C(=O)CC)C3)c1 (stereo partly drawn)	11	36	/	17	55*	28
CN(C)S(=O)(=O)Oc1ccsc1C(=O)Nc1ccc(Cl)c(Cl)c1	/	13	/	-2	42*	3
CCCCC1=NN(C(=O)c2ccco2)C(O)(C(F)(F)F)C1 (stereo not drawn)	2	-3	3	-10	-1	-5
COc1cccc(NC(=O)Cn2c(=O)n(CCC(=O)NC3CCN(Cc4ccccc4)CC3)c(=O)c3ccccc32)c1	1	-2	-12	-2	2	2
Cc1ccc(N2CC(C(=O)Nc3ncc([N+](=O)[O-])s3)CC2=O)cc1 (stereo not drawn)	/	/	-2	/	/	/
COc1ccccc1N1CCN(C/C(O)=C(\C#N)c2nc(-c3ccccc3)cs2)CC1	/	23	11	10	43*	-14
O=C(O/N=C1\C(=O)N(c2ccccc2)c2ccccc21)C1CC1	22	-1	-2	1	29	-2
O=C(Cn1nnc(-c2ccncc2)n1)NCCc1ccccc1	/	-2	2	10	9	48*
CCCSc1nnc(NC(=O)Nc2ccc(C)cc2)s1	18	-5	-6	-8	-1	52*
CCOC(=O)c1cc(-c2c(Cl)cccc2Cl)no1	14	-9	-10	-6	4	32
O=S(=O)(Cc1ccco1)Cc1nc(-c2ccc(Cl)cc2)cs1	3	2	-9	-3	15	-4

Compound activity: PubChem BioAssay, several laboratories
